From publication PMC12091843 (Chemmedchem, 2025)
Converted amounts (≈) assume the structure as drawn. Like-named read-outs stand apart in the source and are kept apart here.

Key:
[1] = biological target: AB ATP synthase (UniProt A3M139+B2I0Z6); format: biochemical, Acinetobacter baumannii; details: for Inhibition of AB ATP synthase (in words): even at high / highest concentrations tested
[2] = biological target: PA ATP synthase (Pseudomonas aeruginosa, UniProt Q9HT14+Q9HT15); assay: biochemical; details: for Inhibition of PA ATP synthase (in words): even at high / highest concentrations tested
[3] = system: MT ATP synthase; details: cited from earlier work
[4] = system: PA 2108 (MDR); assay: Broth microdilution antibacterial activity; format: cell-based, Pseudomonas aeruginosa; details: for MIC: Pseudomonas aeruginosa; for Antibacterial activity against PA (in words): highest concentration tested
[5] = system: AB 17978; assay: Broth microdilution antibacterial activity; format: cell-based; details: Acinetobacter baumannii, read-out: MIC AB 17978
[6] = system: AB 1605 (MDR); assay: Broth microdilution antibacterial activity; format: cell-based; details: Acinetobacter baumannii, read-out: MIC AB 1605 (MDR)
[7] = system: AB (17978 and 1605); assay: Broth microdilution antibacterial activity, AB strains summarised in the text; format: cell-based, Acinetobacter baumannii; details: for Antibacterial activity against AB strains (in words): highest concentration tested; for MIC: Acinetobacter baumannii, read-out: MICs against AB, one or both strains tested
[8] = system: PA ETC; assay: Inhibition of NADH-driven H+ pumping of the ETC in PA inverted vesicles; format: biochemical, Pseudomonas aeruginosa
Method in brief: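 Inverted inner-membrane vesicles came from P. aeruginosa ATCC 9027 (LB, 37°C, 150 rpm, late exponential). Cells were homogenizer-lysed in Tris-HCl pH 7.5/MgCl2/glycerol buffer, cleared at 9,000 x g, and vesicles pelleted at 169,000 x g. Assay used vesicles at 0.5 mg/mL in HEPES/300 mM KCl pH 7.5 with ACMA and test compound in DMSO. NADH to 0.8 mM started pumping; nigericin stopped it. Fluorescence Ex 415/Em 485 nm; percent quenching normalized to no-inhibitor control.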

| SMILES | MIC ([4]; read-out: MIC PA 2108 (MDR)) | MIC [5] | MIC [6] | MIC [7] | further results |
| --- | --- | --- | --- | --- | --- |
| COc1nc2ccc(Br)cc2cc1[C@@H](c1ccccc1)[C@@](O)(CCN(C)C)c1cccc2ccccc12 [BDQ, bedaquiline, reference compound] |  |  |  |  | Inhibition of AB ATP synthase (in words) [1]: does not fully inhibit; Inhibition of PA ATP synthase (in words) [2]: does not fully inhibit; Potency against MT ATP synthase (in words) [3]: nanomolar potency |
| O=C(N[C@H](CO)[C@H](O)c1ccc([N+](=O)[O-])cc1)C(Cl)Cl [Chloramphenicol, reference compound] | 64 µg/mL (≈ 198 µM) | 64 µg/mL (≈ 198 µM) |  |  |  |
| c1ccc(CSc2nc3ccccc3cc2CNCc2ccc(N3CCCCC3)cc2)cc1 [WSA248, 1‐(2‐(benzylthio)quinolin‐3‐yl)‐N‐(4‐(piperidin‐1‐yl)benzyl)methanamine] | > 128 µg/mL | > 128 µg/mL | > 128 µg/mL |  | Antibacterial activity against AB strains (in words) [7]: inactive; Inhibition of AB ATP synthase (in words) [1]: no significant inhibition; Antibacterial activity against PA (in words) [4]: inactive; Inhibition of PA ATP synthase (in words) [2]: no significant inhibition |
| c1ccc(CSc2nc3ccccc3cc2CNCc2ccc(CN3CCCC3)cc2)cc1 [WSA249, 1‐(2‐(benzylthio)quinolin‐3‐yl)‐N‐(4‐(pyrrolidin‐1‐ylmethyl)benzyl)methanamine] | 16 µg/mL (≈ 35.3 µM) | 32 µg/mL (≈ 70.5 µM) | 64 µg/mL (≈ 141 µM) |  | MIC ([4]; read-out: MIC against MDR PA): 16 µg/mL (≈ 35.3 µM) |
| CN1CCN(CCNCc2cc3ccccc3nc2SCc2ccccc2)CC1 [WSA250, N‐((2‐(benzylthio)quinolin‐3‐yl)methyl)‐2‐(4‐methylpiperazin‐1‐yl)ethan‐1‐amine] | 64 µg/mL (≈ 157 µM) | 64 µg/mL (≈ 157 µM) | 128 µg/mL (≈ 315 µM) |  |  |
| CCN1CCC(CCNCc2cc3cc(OC)c(OC)c(OC)c3nc2SCc2ccccc2)CC1 [WSA251, N‐((2‐(benzylthio)‐6,7,8‐trimethoxyquinolin‐3‐yl)methyl)‐2‐(1‐ethylpiperidin‐4‐yl)ethan‐1‐amine] | 128 µg/mL (≈ 251 µM) | 128 µg/mL (≈ 251 µM) | > 128 µg/mL |  | Fold less potent than WSA236 against AB (antibacterial) ([7]; MIC comparison): 2 fold; Fold less potent than WSA236 against PA (antibacterial) ([4]; MIC comparison): 4 fold |
| COc1cc2cc(CNCCC3CCN(C4CCCC4)CC3)c(SCc3ccccc3)nc2c(OC)c1OC [WSA252, N‐((2‐(benzylthio)‐6,7,8‐trimethoxyquinolin‐3‐yl)methyl)‐2‐(1‐cyclopentylpiperidin‐4‐yl)ethan‐1‐amine] | 64 µg/mL (≈ 116 µM) | 64 µg/mL (≈ 116 µM) |  |  |  |
| COc1cc2cc(CNCCN3CCN(C)CC3)c(SCc3ccccc3)nc2c(OC)c1OC [WSA253, N‐((2‐(benzylthio)‐6,7,8‐trimethoxyquinolin‐3‐yl)methyl)‐2‐(4‐methylpiperazin‐1‐yl)ethan‐1‐amine] | 128 µg/mL (≈ 258 µM) | 128 µg/mL (≈ 258 µM) | > 128 µg/mL |  | Fold improvement of IC50 for AB by trimethoxy modification [1]: 3 fold; Fold worsening of IC50 for PA by trimethoxy modification [2]: ~3 fold |
| CCN1CCC(CCNCc2cc3cc(Br)ccc3nc2SCc2ccccc2)CC1 [WSA254, N‐((2‐(benzylthio)‐6‐bromoquinolin‐3‐yl)methyl)‐2‐(1‐ethylpiperidin‐4‐yl)ethan‐1‐amine] | 32 µg/mL (≈ 64.2 µM) | 16 µg/mL (≈ 32.1 µM) |  | 8 to 16 µg/mL (≈ 16 to 32.1 µM) |  |
| Brc1ccc2nc(SCc3ccccc3)c(CNCCC3CCN(C4CCCC4)CC3)cc2c1 [WSA255, N‐((2‐(benzylthio)‐6‐bromoquinolin‐3‐yl)methyl)‐2‐(1‐cyclopentylpiperidin‐4‐yl)ethan‐1‐amine] | 32 µg/mL (≈ 59.4 µM) | 16 µg/mL (≈ 29.7 µM) |  | 8 to 16 µg/mL (≈ 14.9 to 29.7 µM) | IC50 [2]: 427 nM; Fold less potent against the ETC compared to ATP synthase ([8]; PA ETC IC50 versus PA ATP synthase IC50): more than 7 fold; PA ETC IC50 ([8]; PA vesicles, dose response fit): 1.7 µg/mL |
| Brc1ccc2nc(SCc3ccccc3)c(CNCc3ccc(CN4CCCC4)cc3)cc2c1 [WSA256, 1‐(2‐(benzylthio)‐6‐bromoquinolin‐3‐yl)‐N‐(4‐(pyrrolidin‐1‐ylmethyl)benzyl)methanamine] | > 128 µg/mL | > 128 µg/mL | > 128 µg/mL |  | Antibacterial activity against AB strains (in words) [7]: inactive; Antibacterial activity against PA (in words) [4]: inactive |
| CN1CCN(CCNCc2cc3cc(Br)ccc3nc2SCc2ccccc2)CC1 [WSA257, N‐((2‐(benzylthio)‐6‐bromoquinolin‐3‐yl)methyl)‐2‐(4‐methylpiperazin‐1‐yl)ethan‐1‐amine] | 16 µg/mL (≈ 33 µM) | 8 µg/mL (≈ 16.5 µM) | 16 µg/mL (≈ 33 µM) | 8 to 16 µg/mL (≈ 16.5 to 33 µM) | MIC ([4]; read-out: MIC against MDR PA): 16 µg/mL (≈ 33 µM); IC50 [2]: 268 nM |
| CCN1CCC(CCNCc2cc3cc(-c4ccccc4)ccc3nc2SCc2ccccc2)CC1 [WSA261, N‐((2‐(benzylthio)‐6‐phenylquinolin‐3‐yl)methyl)‐2‐(1‐ethylpiperidin‐4‐yl)ethan‐1‐amine] | 64 µg/mL (≈ 129 µM) | 8 µg/mL (≈ 16.1 µM) | 16 µg/mL (≈ 32.3 µM) | 8 to 16 µg/mL (≈ 16.1 to 32.3 µM) |  |
| c1ccc(CSc2nc3ccc(-c4ccccc4)cc3cc2CNCCC2CCN(C3CCCC3)CC2)cc1 [WSA262, N‐((2‐(benzylthio)‐6‐phenylquinolin‐3‐yl)methyl)‐2‐(1‐cyclopentylpiperidin‐4‐yl)ethan‐1‐amine] | 64 µg/mL (≈ 119 µM) | 32 µg/mL (≈ 59.7 µM) |  |  |  |
| c1ccc(CSc2nc3ccc(-c4ccccc4)cc3cc2CNCc2ccc(CN3CCCC3)cc2)cc1 [WSA269, 1‐(2‐(benzylthio)‐6‐phenylquinolin‐3‐yl)‐N‐(4‐(pyrrolidin‐1‐ylmethyl)benzyl)methanamine] | > 128 µg/mL | > 128 µg/mL | > 128 µg/mL |  | Antibacterial activity against AB strains (in words) [7]: inactive; Antibacterial activity against PA (in words) [4]: inactive |
| CN1CCN(CCNCc2cc3cc(-c4ccccc4)ccc3nc2SCc2ccccc2)CC1 [WSA270, N‐((2‐(benzylthio)‐6‐phenylquinolin‐3‐yl)methyl)‐2‐(4‐methylpiperazin‐1‐yl)ethan‐1‐amine] | 32 µg/mL (≈ 66.3 µM) | 16 µg/mL (≈ 33.1 µM) |  | 8 to 16 µg/mL (≈ 16.6 to 33.1 µM) |  |
